Assays:
[1] = PK study in mice; assay type: in vivo; details: male, ICR, mouse, plasma, po, 3 mg/kg
[2] = PK study in rats; assay type: in vivo; details: male, Sprague Dawley, rat, plasma, po, 3 mg/kg
[3] = target: T1, IKZF2 (Homo sapiens, UniProt Q96SW2+Q9UKS7); test: IKZF2 HiBiT degradation assay in HEK293 cells; assay type: cell-based; details: for Dmax: HEK293, read-out: IKZF2 degradation Dmax
[4] = target: SALL4 (Homo sapiens, UniProt Q9UJQ4); test: SALL4 HiBiT degradation assay in HEK293 cells; assay type: cell-based
Chain of SALL4 (Q96SW2 whole entry partner): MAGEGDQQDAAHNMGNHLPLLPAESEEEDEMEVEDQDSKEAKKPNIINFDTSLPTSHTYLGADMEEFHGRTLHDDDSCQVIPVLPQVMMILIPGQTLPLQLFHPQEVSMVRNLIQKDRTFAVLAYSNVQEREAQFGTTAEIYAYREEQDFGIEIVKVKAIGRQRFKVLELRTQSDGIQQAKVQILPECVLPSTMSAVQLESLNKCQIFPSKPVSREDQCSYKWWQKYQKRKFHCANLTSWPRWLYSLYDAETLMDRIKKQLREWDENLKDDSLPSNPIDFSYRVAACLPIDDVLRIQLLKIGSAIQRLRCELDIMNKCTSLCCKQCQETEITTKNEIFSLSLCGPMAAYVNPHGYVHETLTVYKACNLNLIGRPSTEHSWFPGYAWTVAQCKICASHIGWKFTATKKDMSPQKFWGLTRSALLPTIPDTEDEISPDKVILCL
Chain of SALL4 (Q16531 whole entry partner): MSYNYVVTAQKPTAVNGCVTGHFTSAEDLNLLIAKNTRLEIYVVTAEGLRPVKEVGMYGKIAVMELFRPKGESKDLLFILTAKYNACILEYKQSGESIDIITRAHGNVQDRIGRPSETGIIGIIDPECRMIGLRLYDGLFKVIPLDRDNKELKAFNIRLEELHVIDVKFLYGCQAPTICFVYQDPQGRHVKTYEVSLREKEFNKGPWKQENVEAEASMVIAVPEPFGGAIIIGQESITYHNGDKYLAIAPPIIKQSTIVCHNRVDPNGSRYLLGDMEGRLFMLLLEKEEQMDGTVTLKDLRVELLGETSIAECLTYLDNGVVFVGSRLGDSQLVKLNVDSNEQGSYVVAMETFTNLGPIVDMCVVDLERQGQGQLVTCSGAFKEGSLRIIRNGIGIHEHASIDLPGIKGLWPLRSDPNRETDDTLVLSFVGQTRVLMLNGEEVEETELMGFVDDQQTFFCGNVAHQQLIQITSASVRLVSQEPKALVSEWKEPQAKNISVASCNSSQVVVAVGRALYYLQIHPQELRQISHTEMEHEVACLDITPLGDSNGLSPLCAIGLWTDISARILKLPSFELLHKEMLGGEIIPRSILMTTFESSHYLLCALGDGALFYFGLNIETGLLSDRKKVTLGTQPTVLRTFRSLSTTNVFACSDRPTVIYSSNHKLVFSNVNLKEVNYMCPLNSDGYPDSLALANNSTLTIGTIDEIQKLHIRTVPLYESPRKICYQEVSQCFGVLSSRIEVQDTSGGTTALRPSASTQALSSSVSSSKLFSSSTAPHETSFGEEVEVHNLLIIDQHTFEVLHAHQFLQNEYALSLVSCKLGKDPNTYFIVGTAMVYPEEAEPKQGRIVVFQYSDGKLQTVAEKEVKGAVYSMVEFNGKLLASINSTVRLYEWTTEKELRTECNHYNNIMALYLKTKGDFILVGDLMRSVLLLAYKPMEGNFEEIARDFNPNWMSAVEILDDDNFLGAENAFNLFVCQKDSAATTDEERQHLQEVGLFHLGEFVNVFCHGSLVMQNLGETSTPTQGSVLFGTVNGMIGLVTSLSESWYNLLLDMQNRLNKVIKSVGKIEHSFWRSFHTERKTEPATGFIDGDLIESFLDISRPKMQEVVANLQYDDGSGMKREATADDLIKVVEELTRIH
Chain of SALL4 (Q9UJQ4 whole entry): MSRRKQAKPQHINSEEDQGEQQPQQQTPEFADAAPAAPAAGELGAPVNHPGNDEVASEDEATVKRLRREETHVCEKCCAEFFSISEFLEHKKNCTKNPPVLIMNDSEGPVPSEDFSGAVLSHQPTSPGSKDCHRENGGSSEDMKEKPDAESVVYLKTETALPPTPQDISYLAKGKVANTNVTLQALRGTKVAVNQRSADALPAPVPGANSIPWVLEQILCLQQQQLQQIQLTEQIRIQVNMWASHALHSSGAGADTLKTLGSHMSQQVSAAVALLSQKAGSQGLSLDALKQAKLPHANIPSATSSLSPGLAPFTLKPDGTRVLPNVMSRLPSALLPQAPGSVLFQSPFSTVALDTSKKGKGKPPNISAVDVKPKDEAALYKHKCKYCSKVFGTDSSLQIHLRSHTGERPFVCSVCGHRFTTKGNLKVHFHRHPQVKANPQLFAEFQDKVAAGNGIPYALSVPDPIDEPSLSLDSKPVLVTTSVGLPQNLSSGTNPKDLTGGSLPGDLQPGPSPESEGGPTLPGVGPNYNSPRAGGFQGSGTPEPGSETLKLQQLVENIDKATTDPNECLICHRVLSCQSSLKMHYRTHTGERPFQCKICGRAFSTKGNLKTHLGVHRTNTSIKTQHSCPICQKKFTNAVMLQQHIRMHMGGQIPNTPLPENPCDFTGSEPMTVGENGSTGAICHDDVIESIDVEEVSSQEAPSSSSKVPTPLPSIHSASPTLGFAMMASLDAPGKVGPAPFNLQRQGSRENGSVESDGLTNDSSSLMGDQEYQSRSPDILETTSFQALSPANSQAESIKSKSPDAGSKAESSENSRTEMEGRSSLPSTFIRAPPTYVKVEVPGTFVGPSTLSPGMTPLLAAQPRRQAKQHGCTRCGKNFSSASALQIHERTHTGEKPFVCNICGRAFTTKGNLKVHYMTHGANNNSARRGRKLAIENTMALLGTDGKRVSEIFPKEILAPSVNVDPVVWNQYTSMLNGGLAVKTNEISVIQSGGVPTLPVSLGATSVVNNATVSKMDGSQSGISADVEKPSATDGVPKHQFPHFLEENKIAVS
Outline: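 Each HiBiT-tagged target construct was integrated into the FRT site by the FLP-IN system, and integration was checked by lytic HiBiT detection. Cells got test compound at 0.017 nM to 10 µM, with DMSO as vehicle control, for 6 h. HiBiT signal was then read by lytic luminescence detection. DC50 and Dmax came from a four-parameter dose-response fit.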

[5] = target: hERG channel (Homo sapiens, UniProt Q12809); test: hERG channel inhibition, manual patch-clamp; assay type: cell-based
Chain of hERG channel (Q12809 whole entry): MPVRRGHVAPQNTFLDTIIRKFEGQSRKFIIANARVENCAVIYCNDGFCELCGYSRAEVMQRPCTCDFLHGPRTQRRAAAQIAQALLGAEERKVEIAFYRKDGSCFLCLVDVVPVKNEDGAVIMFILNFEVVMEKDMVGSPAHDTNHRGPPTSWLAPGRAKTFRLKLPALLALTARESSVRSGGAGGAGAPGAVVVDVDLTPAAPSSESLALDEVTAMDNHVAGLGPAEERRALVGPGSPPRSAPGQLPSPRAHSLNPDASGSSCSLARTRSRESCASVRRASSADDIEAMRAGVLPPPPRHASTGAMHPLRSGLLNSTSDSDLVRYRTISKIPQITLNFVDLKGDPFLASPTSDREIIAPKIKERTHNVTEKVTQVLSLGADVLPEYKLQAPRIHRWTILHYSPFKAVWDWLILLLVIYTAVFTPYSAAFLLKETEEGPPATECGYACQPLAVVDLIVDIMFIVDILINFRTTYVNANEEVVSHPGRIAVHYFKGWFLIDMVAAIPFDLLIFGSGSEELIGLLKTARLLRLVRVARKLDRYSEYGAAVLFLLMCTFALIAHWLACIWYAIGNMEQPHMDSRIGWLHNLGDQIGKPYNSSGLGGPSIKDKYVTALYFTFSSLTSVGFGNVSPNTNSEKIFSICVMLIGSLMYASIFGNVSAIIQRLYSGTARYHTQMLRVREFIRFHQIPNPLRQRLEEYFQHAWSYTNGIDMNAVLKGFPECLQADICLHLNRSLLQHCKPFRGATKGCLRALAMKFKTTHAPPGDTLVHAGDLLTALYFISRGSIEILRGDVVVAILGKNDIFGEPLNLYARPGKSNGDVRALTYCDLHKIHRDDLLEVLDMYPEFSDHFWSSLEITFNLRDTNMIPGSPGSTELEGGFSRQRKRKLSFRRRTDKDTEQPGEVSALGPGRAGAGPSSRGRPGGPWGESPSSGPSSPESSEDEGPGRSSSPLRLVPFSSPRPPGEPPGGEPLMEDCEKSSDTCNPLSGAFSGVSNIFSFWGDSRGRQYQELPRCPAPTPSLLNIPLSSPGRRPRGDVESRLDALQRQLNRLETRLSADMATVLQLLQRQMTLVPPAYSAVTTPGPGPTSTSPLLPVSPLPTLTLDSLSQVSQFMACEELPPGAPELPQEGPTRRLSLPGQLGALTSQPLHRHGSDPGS

[6] = test system: IL-2; test: IL-2 production in Jurkat cells; assay type: cell-based, human; details: Jurkat stimulated with anti-CD3/CD28, bead-to-cell ratio 1:4
[7] = target: T1, IKZF2; test: IKZF2 FACS assay in primary human Tregs; assay type: cell-based; details: read-out: IKZF2 degradation Dmax in human Treg cells
Outline: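 Thawed human PBMCs were resuspended in RPMI with 10% FBS and 1% P/S. They were treated with test compound at 0.05 nM to 1 μM, with DMSO as vehicle control, for 3 or 6 h. IKZF2 in Treg cells was then assessed by FACS under a defined gating strategy.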

T1 sequence (Q9UKS7 whole entry): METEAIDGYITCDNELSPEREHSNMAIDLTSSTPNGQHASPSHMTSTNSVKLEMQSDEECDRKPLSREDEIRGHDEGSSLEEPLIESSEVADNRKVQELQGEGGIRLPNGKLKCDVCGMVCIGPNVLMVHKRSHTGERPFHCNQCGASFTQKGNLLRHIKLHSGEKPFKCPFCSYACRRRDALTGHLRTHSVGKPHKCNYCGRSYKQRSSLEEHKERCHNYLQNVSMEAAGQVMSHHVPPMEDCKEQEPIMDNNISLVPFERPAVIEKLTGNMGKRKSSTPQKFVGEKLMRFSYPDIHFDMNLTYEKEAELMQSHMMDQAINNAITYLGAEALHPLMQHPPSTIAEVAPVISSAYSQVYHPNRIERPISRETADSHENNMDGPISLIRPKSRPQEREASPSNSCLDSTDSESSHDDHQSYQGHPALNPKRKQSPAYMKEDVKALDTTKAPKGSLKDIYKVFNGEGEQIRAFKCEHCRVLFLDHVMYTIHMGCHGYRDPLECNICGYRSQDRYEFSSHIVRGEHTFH
T1 sequence (Q96SW2 whole entry): as the sequence (Q96SW2 whole entry partner) above
T1 sequence (Q16531 whole entry partner): as the sequence (Q16531 whole entry partner) above

| SMILES | Dmax [3] [%] | other results |
| --- | --- | --- |
| O=C1CCC(N2Cc3c(ccc4c3OCC43CCN(Cc4ccccc4)CC3)C2=O)C(=O)N1 (stereo not drawn) [Compound 5] | – | AUC [1]: 1340 ng·h/mL; AUC [2]: 1170 ng·h/mL |
| O=C1CCC(N2Cc3c(ccc4c3OCC43CCC(Oc4ccccc4)CC3)C2=O)C(=O)N1 (stereo not drawn) [Compound 7] | 38 | – |
| O=C1CCC(N2Cc3c(ccc4c3OCC43CCN(Cc4ccccc4)C3)C2=O)C(=O)N1 (stereo not drawn) [Compound 8] | 33 | – |
| O=C1CCC(N2Cc3c(ccc4c3OCC43CCCN(Cc4ccccc4)CC3)C2=O)C(=O)N1 (stereo not drawn) [Compound 9] | 17 | – |
| O=C1CCC(N2Cc3c(ccc4c3OCCC43CCN(Cc4ccccc4)CC3)C2=O)C(=O)N1 (stereo not drawn) [Compound 10] | 39 | – |
| O=C1CCC(N2Cc3c(ccc4c3OCC43CCN(Cc4ccccc4)CC3(F)F)C2=O)C(=O)N1 (stereo not drawn) [Compound 12] | 68 | – |
| O=C1CCC(N2Cc3c(ccc4c3OCC43CCN(CC4CCCCC4)CC3)C2=O)C(=O)N1 (stereo not drawn) [Compound 13] | 69 | – |
| O=C1CCC(N2Cc3c(ccc4c3OCC43CCN(Cc4ccccn4)CC3)C2=O)C(=O)N1 (stereo not drawn) [Compound 14] | 64 | – |
| O=C1CCC(N2Cc3c(ccc4c3OCC43CCN(Cc4ccsc4)CC3)C2=O)C(=O)N1 (stereo not drawn) [Compound 15] | 84 | – |
| O=C1CCC(N2Cc3cc(C4CCN(Cc5ccccc5)CC4)ccc3C2=O)C(=O)N1 (stereo not drawn) [DKY709] | 73 | time to reach maximal IKZF2 degradation (Dmax plateau) ([3]; IKZF2 HiBiT, HEK293): > 6 h; DC50 ([3]; read-out: IKZF2 degradation DC50, HiBiT, HEK293, 6 h): 1.5 nM; Dmax ([4]; HEK293, read-out: SALL4 degradation Dmax): 55%; DC50 ([4]; read-out: SALL4 degradation DC50, HiBiT, HEK293, 6 h): 4.9 nM; hERG inhibition IC30 [5]: 3000 nM; IL-2 concentration in the supernatant (in words) [6]: increase in IL-2 concentration in the supernatant; Dmax [7]: 73% |

Reference: PMC12046021 (Nature Communications, 2025)
